# UPR CHOP act: activators of apoptotic CHOP UPR arm, primary screen, cell-based, CHO-CHOP luciferase reporter, luminescence, uHTS; UPR activation; percent of tunicamycin response over DMSO baseline; activation, % at 10 µM; hit rate 0.34% among 330,000; AID 449763, 2010;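 active = at 10 µM dose, activation of 40% or more, normalized to positive control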;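 also: 100% = tunicamycin at 10 µg/mL and 0% = DMSO alone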
#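 Dosing – one dose, 10 µM in 0.5% DMSO · System – CHO-CHOP cells, stable luciferase reporter of PERK-eIF2a-CHOP signalling · Input – 500 cells/well · Control set – tunicamycin 10 µg/mL final as positive, DMSO-only wells as negative · Timing – 6 h compound treatment, 37 °C · Measure – % activation vs tunicamycin · Technique – luminescence read with Steady-Glo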
# XBP1 UPR activ: activators of adaptive XBP1 UPR arm, primary screen, cell-based, CHO-XBP1 luciferase reporter, luminescence, uHTS. IRE1-XBP1 UPR activation; percent of tunicamycin response, DMSO as zero. hit rate 0.33% among 330,000. activation, % at 20 µM;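 active = versus positive control, 20 µM dose yields 30% or more activation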;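 also: 100% = tunicamycin at 10 µg/mL and 0% = DMSO only wells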
#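 Material: CHO-XBP1 cells stably carrying IRE1-XBP1-driven luciferase reporter / Amount: 1000 cells per well / Compound: 20 µM, 1% DMSO / Times: 6 h treatment, 37 °C / Detection: luciferase luminescence / Measure: % activation of reporter signal versus tunicamycin and DMSO controls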
# PfM18AAP inh: PfM18AAP inhibitors, malaria aminopeptidase, primary screen, biochemical, QFRET, recombinant enzyme. M18 aspartyl aminopeptidase (Plasmodium falciparum 3D7). hit rate 1.2% among 290,000. inhibition, % at 7.35 µM. H-Glu-NHMec fluorogenic cleavage. AID 1822, 2009;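 active = inhibition above the campaign mean inhibition over all tested compounds plus 3 SD, cut at about 28% in these data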;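 also: 0% = plate median of test compound wells and 100% = 2 mM ZnCl2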
# p97 ATPase inh: inhibitors of human p97 ATPase, primary screen, biochemical. Transitional endoplasmic reticulum ATPase (Homo sapiens), P55072. recombinant p97 ATPase, Kinase-Glo ATP luminescence, 3 h. inhibition, % at 8 µM. hit rate 0.42% among 220,000. AID 1481, 2009; in the data active = inhibition above about 15%;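 also: 0% = DMSO vehicle and 100% = wells lacking enzyme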
# Target sequence (P55072 whole entry, looked up): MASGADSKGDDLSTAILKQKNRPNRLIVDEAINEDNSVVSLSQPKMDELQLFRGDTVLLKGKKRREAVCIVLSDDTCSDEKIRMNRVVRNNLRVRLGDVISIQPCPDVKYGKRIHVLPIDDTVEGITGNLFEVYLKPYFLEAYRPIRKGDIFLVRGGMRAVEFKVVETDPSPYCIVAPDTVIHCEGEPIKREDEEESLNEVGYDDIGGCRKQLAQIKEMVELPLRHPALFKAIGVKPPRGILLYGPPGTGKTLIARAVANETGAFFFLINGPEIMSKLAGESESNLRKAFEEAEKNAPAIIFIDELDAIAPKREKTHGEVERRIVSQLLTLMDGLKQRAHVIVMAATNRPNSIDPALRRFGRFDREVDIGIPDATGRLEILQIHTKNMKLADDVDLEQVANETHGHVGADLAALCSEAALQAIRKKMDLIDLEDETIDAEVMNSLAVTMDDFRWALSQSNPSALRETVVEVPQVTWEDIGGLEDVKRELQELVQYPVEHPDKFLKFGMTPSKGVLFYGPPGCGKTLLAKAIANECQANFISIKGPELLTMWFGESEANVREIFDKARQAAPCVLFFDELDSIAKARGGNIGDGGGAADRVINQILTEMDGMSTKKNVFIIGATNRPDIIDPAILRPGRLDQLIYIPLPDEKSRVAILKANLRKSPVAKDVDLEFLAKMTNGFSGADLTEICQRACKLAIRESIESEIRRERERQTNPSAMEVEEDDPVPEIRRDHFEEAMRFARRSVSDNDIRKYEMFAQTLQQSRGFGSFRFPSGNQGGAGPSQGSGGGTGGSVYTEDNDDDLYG
# CHOP inhibitor: inhibitors of CHOP promoter induction, primary screen, cell-based, unfolded protein response, luciferase reporter; CHO-K1 CHOP-promoter luciferase, tunicamycin-induced, 15-18 h; inhibition, % at 10 µM; hit rate 3.8% among 220,000; AID 2732, 2010;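 active = compounds that reduced the stress-induced luciferase reporter signal by more than about 70% of percent inhibition, limit read from the data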;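 also: 0% = tunicamycin plus vehicle and 100% = wells without tunicamycin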
# HCV NS3 hel inh: inhibitors of HCV NS3 helicase, primary screen, biochemical, Cy5 molecular beacon fluorescence | NS3 helicase DNA unwinding | hit rate 0.56% among 290,000 | inhibition, % at 10.9 µM | Hepatitis C virus NS3 helicase;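 active = inhibition above the mean of all tested compounds plus 3 SD, set per campaign, cut at about 35% in these data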;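 also: 0% = DMSO wells and 100% = thioflavine S control wells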
#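 System: NS3 helicase fragment of HCV / Schedule: 1 h at 25 °C / Control set: DMSO alone as 0% and 110 µM thioflavine S as 100% / Reagent: Cy5/quencher beacon DNA duplex and ATP to start / Technique: Cy5 fluorescence / Replication: singlicate / Evaluation: % inhibition of end-to-start signal ratio versus controls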
# Active calls of the source: *; · = not tested or not shown. Only some compounds are listed: those with a hit (about 4.5% of all), similar ones and a draw of the others.
SMILES,UPR CHOP act,XBP1 UPR activ,PfM18AAP inh,p97 ATPase inh,CHOP inhibitor,HCV NS3 hel inh
CCCCCCn1c(=O)c(C(=O)Nc2c(C)n(C)n(-c3ccccc3)c2=O)c(O)c2ccccc21,1.1,4.3,2.3,3.0,89.7*,12.9
O=C1NC(=O)C(=Cc2coc3ccccc3c2=O)C(=O)N1,-2.6,0.0,8.3,2.4,12.5,-7.1
Cc1cccc(C)c1NC(=O)c1cccn(Cc2ccc3c(c2)OC(F)(F)O3)c1=O,1.6,1.7,2.5,-7.9,85.9*,6.3
CCCCCCn1c(=O)c(C(=O)Nc2nc(CC(=O)OCC)cs2)c(O)c2ccccc21,17.9,-2.0,-18.6,6.3,84.5*,6.5
COc1ccc(CN2CCN(c3ccccc3)CC2)c(C)c1C,0.9,1.8,-2.8,3.4,80.2*,-11.5
COC(=O)C1=C(c2c(C)noc2C)C[C@@H]2CC[C@H]1N2C(=O)NC1CC1,0.6,-1.3,·,·,·,·
CC(C)(O)[C@H]1O[C@H]2CC[C@@]3(C)[C@@](O)(CC[C@H]4Cc5c([nH]c6ccccc56)[C@@]43C)C2=CC1=O,1.0,-7.3,9.2,4.7,82.1*,-26.7
O=c1[nH]c(=O)n(CCC2=CCCCC2)c(O)c1/C=N/Nc1cccc2ccccc12,-0.5,-2.4,6.3,3.4,71.4*,17.6
CCC(C)OC(=O)c1c(N)n(Cc2cccs2)c2nc3ccccc3nc12 (configuration not stated),1.3,2.0,4.7,-1.8,32.1,2.4
NC(=O)CN1CC(O)CC1=O (configuration not stated),·,·,·,·,14.1,·
Cc1ccccc1N1C(=O)NC(=O)/C(=C\c2cc(Br)c(N3CCOCC3)o2)C1=O,17.8,3.3,41.2*,4.0,72.3*,-2.9
CCOc1ccc(N=Cc2c(O)n(CCc3ccc(OC)c(OC)c3)c(=O)[nH]c2=O)cc1,1.2,-6.0,0.3,1.9,89.9*,-10.5
COc1ccc(N=Cc2c(O)n(CC3CCCO3)c(=O)[nH]c2=O)cc1 (configuration not stated),-1.2,-0.5,10.7,1.8,-13.8,1.9
COc1cccc(N2C(=O)CC(=O)NC2=O)c1,-1.3,1.7,-5.6,-7.1,-13.1,27.5
NC(=S)N/N=C/c1coc2ccccc2c1=O,-1.6,-0.3,28.7*,-2.0,22.9,-0.4
C[n+]1c(-c2ccccc2)c2cc(N)ccc2c2ccc(N)cc21,-1.6,-13.5,33.8*,·,·,34.5
Cc1cc(O)c(CN2CCN(c3ccccc3)CC2)cc1C,0.1,-4.3,-3.5,2.6,82.1*,-5.4
Cc1cc(/C=C2\C(=O)NC(=O)N(c3ccc(Cl)cc3)C2=O)c(C)n1C,-0.9,0.7,3.6,2.6,79.5*,6.7
CC(C)CC(NP(=O)(O)O[C@@H]1O[C@@H](C)[C@H](O)[C@@H](O)[C@H]1O)C(=O)NC(Cc1c[nH]c2ccccc12)C(=O)O (some centres not stated),·,·,·,·,-10.4,·
O=[N+]([O-])O[C@H]1CO[C@H]2[C@@H]1OC[C@H]2O[N+](=O)[O-],-0.3,-1.7,·,·,·,·
Cc1nn(CC(C)C)c(Cl)c1C(=O)NC1CCC(C)CC1 (configuration not stated),4.8,5.2,·,·,·,·
Cc1nc2c(c(=O)[nH]1)C(c1ccc([N+](=O)[O-])cc1)c1c(c3ccccc3oc1=O)O2 (configuration not stated),0.2,-1.8,3.2,13.8,27.8,2.2
Nc1c(C(=O)NCCc2ccccc2)c2nc3ccccc3nc2n1CCN1CCOCC1,-0.6,2.7,4.0,-4.6,88.5*,-1.3
CC(C)CCNC(=O)c1c(N)n(CC2CCCO2)c2nc3ccccc3nc12 (configuration not stated),1.2,0.7,-10.1,-1.5,76.1*,-1.1
COCCNC(=O)Cn1cc(C=C2C(=O)NC(=O)NC2=O)c2ccccc21,-0.9,-5.0,30.9*,·,·,5.9
SMILES,UPR CHOP act,XBP1 UPR activ,PfM18AAP inh,p97 ATPase inh,CHOP inhibitor,HCV NS3 hel inh
Nc1c(C(=O)NCCN2CCOCC2)c2nc3ccccc3nc2n1Cc1ccco1,-1.9,0.1,4.5,7.2,34.6,5.5
COC(=O)C1=C(c2ccccc2)C[C@@H]2CC[C@H]1N2C(=O)NC1CCCCC1,-2.6,-0.5,·,·,·,·
CCOP1(=S)Oc2cc3c(cc2C(C(=O)OC)(C(F)(F)F)O1)OCO3 (configuration not stated),0.3,-2.1,18.5,3.2,82.4*,-6.9
O=P(O)(O)C(Cl)(Cl)P(=O)(O)O,·,·,·,·,1.8,·
CCCCn1c(O)c(C=NC2CC3CCC2(C)C3(C)C)c(=O)[nH]c1=O (configuration not stated),1.1,-0.1,-0.4,-0.4,95.3*,-3.5
CN1CCC23CCCC[C@H]2C1Cc1ccc(O)cc13 (some centres not stated),·,·,·,·,15.9,·
O=C1NC(=O)C2(Cc3ccccc3N3CCCC32)C(=O)N1c1cccc(Cl)c1 (configuration not stated),-0.6,1.0,-7.9,-2.7,11.7,3.2
C/C=C1/C[N+]2(C)CCC34C(=C(C=O)[C@H]1C[C@@H]32)Nc1ccccc14 (some centres not stated),0.7,-5.6,·,·,·,·
Cc1ccc(N2C(=O)NC(=O)C3(Cc4ccccc4N4CCN(c5ccccc5)CC43)C2=O)cc1 (configuration not stated),-0.2,3.6,-2.4,-1.9,70.5*,8.0
Cc1cccc(CN2CCN(c3ccc(Cl)cc3)CC2)c1,1.2,1.3,3.5,-3.4,82.6*,-3.5
O=C(CN1CCOCC1)NCC(=O)Nc1ccc(Br)cc1C(=O)c1ccccc1,-1.3,2.7,3.7,-4.6,-4.6,4.0
Cc1ccc(C(=O)C2(C)N(O)C(C)C(c3cccs3)=[N+]2[O-])cc1 (configuration not stated),-1.7,3.1,-2.0,3.3,7.3,6.7
C1=C(c2c[nH]c3ccccc23)CCNC1,1.1,2.0,-1.3,5.1,76.5*,-4.1
Cc1cc(C)nc(/N=C(\N)c2c(O)[nH]c(=O)[nH]c2=O)n1,-1.5,3.5,1.2,0.4,2.0,-1.3
CCn1cc(C(=O)c2cccs2)c2ccccc21,-1.3,7.5,-4.6,2.3,77.2*,-6.6
CCn1cc(C(=O)N2CCCCC2)c2ccccc21,0.1,-2.5,-0.9,4.0,12.2,-1.3
CCNC(=O)[C@H]1O[C@@H](n2cnc3c(N)ncnc32)C(O)[C@H]1O (some centres not stated),·,·,·,·,-16.9,·
Cc1ccccc1N1C(=O)NC(=O)/C(=C/c2ccc(N3CCOCC3)o2)C1=O,1.1,-1.6,10.2,1.1,-13.5,9.7
O=c1[nH]c(=O)n(CCC2=CCCCC2)c(O)c1/C=N/Nc1ccccc1,1.8,-0.9,-1.4,5.9,61.3,9.2
Cc1ccc(OP(=O)(NC(C)c2ccccc2)Oc2ccc(C)cc2)cc1 (configuration not stated),-0.6,-2.0,5.1,1.1,77.4*,-4.4

# Bioassay records from PubChem.
